Reference: ChEMBL document CHEMBL3865799, “Synthesis of a series of novel dihydroartemisinin monomers and dimers containing chalcone as a linker and their anticancer activity” (Eur J Med Chem, 2016)

What was measured:
[1] = Cytotoxicity against human HL60 cells assessed as cell growth inhibition at 30 uM after 48 hrs by MTT assay; format: functional; conditions: HL-60, 48 h, read-out: GI
How it was run: (§1)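 HL-60 suspension cells, 1.5 × 10^4 per well, grown at 37 °C in 5% CO2 with 10% FCS. Treated 48 h with compound in DMSO (vehicle <0.2% v/v). MTT added 3 h before the end. Formazan dissolved in DMSO and read at 570 nm (reference 620 nm). % growth inhibition computed against untreated cells; IC50 taken from the concentration series.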

[2] = Cytotoxicity against human LS180 cells assessed as cell growth inhibition at 50 uM after 48 hrs by MTT assay; format: functional; conditions: LS180, 48 h, read-out: GI
How it was run: (§2)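 Adherent lines at 70–75% confluence, grown at 37 °C in 5% CO2 with 10% FCS. Exposed 48 h to compound in DMSO (vehicle <0.2% v/v). MTT dye added 3 h before termination; formazan dissolved in DMSO, OD 570 nm with 620 nm reference. Growth inhibition expressed as % of untreated; IC50 taken from the dose series.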

[3] = Cell cycle arrest in human HL60 cells assessed as accumulation at G2 phase at 1 uM after 24 hrs by propidium iodide-DNA fluorescence based FACS analysis (reference value: 1 %); format: functional; conditions: HL-60
How it was run: (§3)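 HL-60 cells seeded at 0.5 × 10^6 cells/ml, exposed 24 h to compound (DMSO vehicle, <0.2% v/v). Pelleted at 400×g, PBS-washed, fixed in 70% ethanol at 4 °C overnight. RNase A treatment at 37 °C for 1.30 h, then propidium iodide staining for 20 min. Flow cytometry on 10,000 events, FL2-A vs FL2-W; subG0 (apoptotic) and phase populations gated.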

[4] = system: Vero; experiment: Selectivity index, ratio of IC50 for African green monkey Vero cells to IC50 for human PC3 cells; format: functional
How it was run: (§4)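 Suspension cells were seeded at 1.5 × 10^4 per well and adherent lines at 70–75% confluence, then exposed to a range of concentrations. MTT was added 3 h before the end, formazan dissolved in DMSO, and OD read at 570 nm (reference 620 nm). Growth inhibition was taken relative to untreated cells. IC50 came from the MTT data; SI = IC50 in Vero cells / IC50 in the tumour line.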

[5] = Cytotoxicity against human MIAPaCa2 cells assessed as cell growth inhibition after 48 hrs by MTT assay; format: functional, cell-based; conditions: MIA PaCa-2, 48 h; how it was run: as §2
[6] = Cytotoxicity against human MIAPaCa2 cells assessed as cell growth inhibition at 30 uM after 48 hrs by MTT assay; format: functional; conditions: MIA PaCa-2, 48 h, read-out: GI; how it was run: as §2
[7] = Cytotoxicity against human PC3 cells assessed as cell growth inhibition at 50 uM after 48 hrs by MTT assay; format: functional; conditions: PC-3, 48 h, read-out: GI; how it was run: as §2
[8] = system: HL-60; experiment: Induction of apoptosis in human HL60 cells assessed as loss of mitochondrial membrane potential at 0.5 uM after 24 hrs by Rh123 dye-based FACS analysis (reference value: 5%); format: functional
[9] = system: HL-60; experiment: Induction of apoptosis in human HL60 cells assessed as loss of mitochondrial membrane potential at 5 uM after 24 hrs by Rh123 dye-based FACS analysis (reference value: 5%); format: functional
[10] = Cytotoxicity against human HepG2 cells assessed as cell growth inhibition after 48 hrs by MTT assay; format: functional, cell-based; conditions: HepG2, 48 h; how it was run: as §2
[11] = system: HL-60; experiment: Induction of apoptosis in human HL60 cells assessed as loss of mitochondrial membrane potential at 0.2 uM after 24 hrs by Rh123 dye-based FACS analysis (reference value: 5%); format: functional
[12] = Cell cycle arrest in human HL60 cells assessed as accumulation at S phase at 0.2 uM after 24 hrs by propidium iodide-DNA fluorescence based FACS analysis (reference value: 53 %); format: functional; conditions: HL-60; how it was run: as §3
[13] = Cytotoxicity against human HL60 cells assessed as cell growth inhibition at 10 uM after 48 hrs by MTT assay; format: functional; conditions: HL-60, 48 h, read-out: GI; how it was run: as §1
[14] = system: HL-60; experiment: Induction of apoptosis in human HL60 cells assessed as loss of mitochondrial membrane potential at 1 uM after 24 hrs by Rh123 dye-based FACS analysis (reference value: 5%); format: functional
[15] = Cell cycle arrest in human HL60 cells assessed as accumulation at S phase at 1 uM after 24 hrs by propidium iodide-DNA fluorescence based FACS analysis (reference value: 53 %); format: functional; conditions: HL-60; how it was run: as §3
[16] = Cytotoxicity against human PC3 cells assessed as cell growth inhibition at 30 uM after 48 hrs by MTT assay; format: functional; conditions: PC-3, 48 h, read-out: GI; how it was run: as §2
[17] = Cytotoxicity against human LS180 cells assessed as cell growth inhibition at 30 uM after 48 hrs by MTT assay; format: functional; conditions: LS180, 48 h, read-out: GI; how it was run: as §2
[18] = Cytotoxicity against human HL60 cells assessed as cell growth inhibition at 0.5 uM after 48 hrs by MTT assay; format: functional; conditions: HL-60, 48 h, read-out: GI; how it was run: as §1
[19] = Cell cycle arrest in human HL60 cells assessed as accumulation at S phase at 0.5 uM after 24 hrs by propidium iodide-DNA fluorescence based FACS analysis (reference value: 53 %); format: functional; conditions: HL-60; how it was run: as §3
[20] = Cytotoxicity against human MIAPaCa2 cells assessed as cell growth inhibition at 50 uM after 48 hrs by MTT assay; format: functional; conditions: MIA PaCa-2, 48 h, read-out: GI; how it was run: as §2
[21] = system: HepG2; experiment: Selectivity index, ratio of IC50 for African green monkey Vero cells to IC50 for human HepG2 cells; format: functional; how it was run: as §4
[22] = system: Vero; experiment: Selectivity index, ratio of IC50 for African green monkey Vero cells to IC50 for human MIAPaCa2 cells; format: functional; how it was run: as §4
[23] = system: Vero; experiment: Selectivity index, ratio of IC50 for African green monkey Vero cells to IC50 for human HL60 cells; format: functional; how it was run: as §4
[24] = Cytotoxicity against human LS180 cells assessed as cell growth inhibition after 48 hrs by MTT assay; format: functional, cell-based; conditions: LS180, 48 h; how it was run: as §2
[25] = Cell cycle arrest in human HL60 cells assessed as accumulation at G1 phase at 1 uM after 24 hrs by propidium iodide-DNA fluorescence based FACS analysis (reference value: 46 %); format: functional; conditions: HL-60; how it was run: as §3
[26] = Cell cycle arrest in human HL60 cells assessed as accumulation at G1 phase at 5 uM after 24 hrs by propidium iodide-DNA fluorescence based FACS analysis (reference value: 46 %); format: functional; conditions: HL-60; how it was run: as §3
[27] = Cell cycle arrest in human HL60 cells assessed as accumulation at subG0 phase at 0.5 uM after 24 hrs by propidium iodide-DNA fluorescence based FACS analysis (reference value: 5 %); format: functional; conditions: HL-60; how it was run: as §3
[28] = Cell cycle arrest in human HL60 cells assessed as accumulation at subG0 phase at 5 uM after 24 hrs by propidium iodide-DNA fluorescence based FACS analysis (reference value: 5 %); format: functional; conditions: HL-60; how it was run: as §3
[29] = Cell cycle arrest in human HL60 cells assessed as accumulation at subG0 phase at 0.2 uM after 24 hrs by propidium iodide-DNA fluorescence based FACS analysis (reference value: 5 %); format: functional; conditions: HL-60; how it was run: as §3
[30] = Cell cycle arrest in human HL60 cells assessed as accumulation at S phase at 5 uM after 24 hrs by propidium iodide-DNA fluorescence based FACS analysis (reference value: 53 %); format: functional; conditions: HL-60; how it was run: as §3
[31] = Cell cycle arrest in human HL60 cells assessed as accumulation at G2 phase at 0.5 uM after 24 hrs by propidium iodide-DNA fluorescence based FACS analysis (reference value: 1 %); format: functional; conditions: HL-60; how it was run: as §3

Molecule `C[C@H]1[C@@H](O)O[C@@H]2O[C@@]3(C)CC[C@H]4[C@H](C)CC[C@@H]1[C@@]24OO3` [ARTENIMOL] has an inhibition of growth at 30 µM [1] of 91%, an inhibition of growth at 50 µM [2] of 42% and an Activity [3] of 4%. For the same molecule, the “Ratio IC50” value [4] was 25, the IC50 [5] was 58 µM and the inhibition of growth at 30 µM [6] was 58%. For the same molecule, the inhibition of growth at 50 µM [7] was 43%, the Activity [8] was 20% and the Activity [9] was 41%. It also gave an IC50 [10] of 29 µM, an Activity [11] of 8% and an Activity [12] of 49%. It also gave an inhibition of growth at 10 µM [13] of 63%, an Activity [14] of 32% and an Activity [15] of 34%. The inhibition of growth at 30 µM [16] was 41%, the inhibition of growth at 30 µM [17] was 32% and the inhibition of growth at 0.5 µM [18] was 36%. For the same molecule, the Activity [19] was 37%, the inhibition of growth at 50 µM [20] was 71% and the “Ratio IC50” value [21] was 1.81. For the same molecule, the “Ratio IC50” value [22] was 12, the “Ratio IC50” value [23] was 63 and the IC50 [24] was 32 µM. The Activity [25] was 62%, the Activity [26] was 75% and the Activity [27] was 8%. It also gave an Activity [28] of 27%, an Activity [29] of 6% and an Activity [30] of 20%. For the same molecule, the Activity [31] was 5%.
`C[C@H]1[C@@H](OCCOc2ccc(/C=C/C(=O)c3ccc(O)cc3)cc2)O[C@@H]2O[C@@]3(C)CC[C@H]4[C@H](C)CC[C@@H]1[C@@]24OO3` gave an inhibition of growth at 30 µM [1] of 90.1%, an inhibition of growth at 50 µM [2] of 75.2% and an Activity [3] of 16%. For the same molecule, the “Ratio IC50” value [4] was 82, the IC50 [5] was 22 µM and the inhibition of growth at 30 µM [6] was 68.3 to 86.8%. The inhibition of growth at 50 µM [7] was 88.9%, the Activity [8] was 27% and the Activity [9] was 61%. It also gave an IC50 [10] of 7 µM, an Activity [11] of 9% and an Activity [12] of 46%. The inhibition of growth at 10 µM [13] was 88.4%, the Activity [14] was 53% and the Activity [15] was 70%. The inhibition of growth at 30 µM [16] was 88.6%, the inhibition of growth at 30 µM [17] was 55.2% and the inhibition of growth at 0.5 µM [18] was 58.2%. For the same molecule, the Activity [19] was 32%, the inhibition of growth at 50 µM [20] was 88.8% and the “Ratio IC50” value [21] was 450. For the same molecule, the “Ratio IC50” value [22] was 88, the “Ratio IC50” value [23] was 240 and the IC50 [24] was 24 µM. For the same molecule, the Activity [25] was 14%, the Activity [26] was 55% and the Activity [27] was 28%. It also gave an Activity [28] of 95%, an Activity [29] of 4% and an Activity [30] of 35%. For the same molecule, the Activity [31] was 9%.
For `C[C@H]1[C@@H](OCCOc2cccc(C(=O)/C=C/c3ccc(O)cc3)c2)O[C@@H]2O[C@@]3(C)CC[C@H]4[C@H](C)CC[C@@H]1[C@@]24OO3`, the inhibition of growth at 30 µM [1] was 93.3%, the inhibition of growth at 50 µM [2] was 35.2% and the Activity [3] was 19%. For the same molecule, the “Ratio IC50” value [4] was 80, the IC50 [5] was 39 µM and the inhibition of growth at 30 µM [6] was 37.8 to 77.4%. For the same molecule, the inhibition of growth at 50 µM [7] was 87.9%, the Activity [8] was 34% and the Activity [9] was 58%. The IC50 [10] was 15 µM, the Activity [11] was 7% and the Activity [12] was 46%. For the same molecule, the inhibition of growth at 10 µM [13] was 88.7%, the Activity [14] was 50% and the Activity [15] was 29%. The inhibition of growth at 30 µM [16] was 83.5%, the inhibition of growth at 30 µM [17] was 25.2% and the inhibition of growth at 0.5 µM [18] was 52.9%. The Activity [19] was 38%, the inhibition of growth at 50 µM [20] was 88.6% and the “Ratio IC50” value [21] was 55. The “Ratio IC50” value [22] was 32, the “Ratio IC50” value [23] was 180 and the IC50 [24] was greater than 50 µM. For the same molecule, the Activity [25] was 52%, the Activity [26] was 64% and the Activity [27] was 9%. For the same molecule, the Activity [28] was 70%, the Activity [29] was 4% and the Activity [30] was 20%. For the same molecule, the Activity [31] was 8%.
